Bioassay records deposited in PubChem by several laboratories.
AI-2 QS mod: Vibrio harveyi AI-2 quorum sensing modulation | Vibrio harveyi JMH597 AI-2 luminescence/OD600 ratio, 9 h; stronger effect = lower value; strain lacks LuxN and CqsS sensors; 0 = neutral-control median | activity change, % at 7.5 µM | 300,000 tested, 0.4% active | AID 2094; in the data active = activity change below about -75%, passing the limit was not always enough;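 note: luminescence divided by OD600 gain over 9 h not by final OD600 alone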
Cl transport mod: modulates chloride dependent transport by human KCC2; 190,000 tested, 2.2% active; B-score of Tl+ flux slope (higher = more flux/activation; lower = inhibition) at 10 µM; AID 1456; Q9H2X9; KCC2 cells, thallium flux FluoZin-2 fluorescence;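 active = thallium flux slope and its plate-corrected score both differing from the plate sample mean at a set confidence after two filtering rounds, in either direction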;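 note: slope of fluorescence scaled to starting intensity during 10 to 20 s after thallium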
Target sequence (Q9H2X9 whole entry, looked up): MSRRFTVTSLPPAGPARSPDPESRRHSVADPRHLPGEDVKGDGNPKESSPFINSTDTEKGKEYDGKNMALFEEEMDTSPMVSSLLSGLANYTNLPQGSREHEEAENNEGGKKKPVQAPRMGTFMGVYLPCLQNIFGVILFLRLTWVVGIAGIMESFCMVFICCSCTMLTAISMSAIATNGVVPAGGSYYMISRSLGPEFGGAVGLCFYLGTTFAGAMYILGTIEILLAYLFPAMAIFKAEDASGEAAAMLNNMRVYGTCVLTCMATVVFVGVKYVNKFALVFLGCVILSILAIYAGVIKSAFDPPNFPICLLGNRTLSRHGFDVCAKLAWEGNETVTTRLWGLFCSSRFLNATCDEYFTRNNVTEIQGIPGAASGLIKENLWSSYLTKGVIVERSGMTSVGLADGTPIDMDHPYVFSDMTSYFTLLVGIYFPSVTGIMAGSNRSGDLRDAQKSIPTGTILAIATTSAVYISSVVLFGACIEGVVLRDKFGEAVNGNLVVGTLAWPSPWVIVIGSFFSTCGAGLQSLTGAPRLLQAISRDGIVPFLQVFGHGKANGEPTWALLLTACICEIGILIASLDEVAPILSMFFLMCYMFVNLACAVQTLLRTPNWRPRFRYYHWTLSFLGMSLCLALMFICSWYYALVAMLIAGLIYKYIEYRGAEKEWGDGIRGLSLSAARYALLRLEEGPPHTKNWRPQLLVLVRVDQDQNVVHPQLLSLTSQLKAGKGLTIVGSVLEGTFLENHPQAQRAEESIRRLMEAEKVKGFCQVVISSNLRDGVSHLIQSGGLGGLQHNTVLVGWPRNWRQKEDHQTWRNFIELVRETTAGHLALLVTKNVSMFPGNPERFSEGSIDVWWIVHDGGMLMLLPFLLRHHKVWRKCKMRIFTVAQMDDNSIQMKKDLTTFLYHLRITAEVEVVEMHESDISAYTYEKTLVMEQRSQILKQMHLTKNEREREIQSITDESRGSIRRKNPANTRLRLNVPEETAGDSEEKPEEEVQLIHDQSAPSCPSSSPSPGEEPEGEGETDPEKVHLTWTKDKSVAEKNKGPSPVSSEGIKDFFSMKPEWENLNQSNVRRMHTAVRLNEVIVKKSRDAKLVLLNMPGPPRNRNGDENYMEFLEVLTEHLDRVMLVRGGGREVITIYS
KCNQ1 inh: blocks the human KCNQ1 potassium channel; P51787; CHO-K1 KCNQ1, FluxOR thallium flux fluorescence; stronger effect = higher value; B-score at 10 µM; 310,000 tested, 1.3% active; AID 2642;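 active = compounds whose thallium flux B-score, printed positive for inhibition, exceeds three library SD while starting fluorescence stays within three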;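 note: channel opened by potassium depolarization with thallium stimulus after 20 min compound exposure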
Mot1-301 SUMO: blocks SUMOylation pathway, rescuing yeast Mot1-301 growth; growth rescue, % at 18.8 µM; S. cerevisiae Mot1-301 growth rescue, ATP luminescence, 38.5C; percent above DMSO median, 100 means doubled; AID 2716; 320,000 tested, 1% active;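 active = every valid replicate shows activation above 250% relative to neutral control wells; inactive = the rest, any valid replicate at or below 250%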
hERG protect: hERG (human) protection from proarrhythmic block. Q12809. CHO-hERG, FluxOR thallium flux, dofetilide IC70 present. activation (rescue from dofetilide block), less the hit threshold, % at 10 µM. 310,000 tested, 0.51% active. AID 1511;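 active = activation above the mean of controls blocked by dofetilide plus 5 SD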;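 note: thallium influx through hERG after potassium depolarization seen as dye fluorescence rise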
KCNQ1 pot: potentiates or activates the human KCNQ1 potassium channel | CHO-K1 KCNQ1, thallium flux FluxOR fluorescence; stronger effect = higher value | P51787 | 310,000 tested, 0.35% active | AID 2648 | B-score at 10 µM;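 active = fluorescence ratio B-score, a plate-corrected score, at least three library SD, with initial intensity B-score within 5 SD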
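Schedule – 37 °C overnight plating, 90-min dark dye load, 20-min compound pretreatment · System – stable KCNQ1 CHO-K1 line · Probe or stimulus – thallium- and potassium-containing depolarizing buffer · Measured by – kinetic FluxOR fluorescence, 10 s baseline plus 110 s post-stimulus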
Each line names hits and unclear results; the compound was inactive in the other large screens. Shown are actives, neighbours in structure and some others; about 4.2% of the full set was active somewhere.

COCCN1C(=O)N[C@@H](c2cccc(F)c2)C(C(=O)OC)=C1C	hERG protect 4.9
O=C(NC(=S)N1CCCc2ccccc21)c1ccccc1	AI-2 QS mod inconclusive (no result: Cl transport mod)
CC(C)N1C(=O)/C(=C/c2nc3ccccc3c(=O)n2-c2ccccc2)c2ccccc21	KCNQ1 inh 6
CC1=NN(c2nc(-c3ccc(C)cc3)cs2)C(=O)C1N=Nc1ccccc1O (stereo not drawn)	KCNQ1 inh 6
Cc1cc(NC(=O)COC(=O)Cn2c(C)csc2=O)ccc1Br	KCNQ1 inh 6 (no result: Cl transport mod)
Cc1ccc2[nH]c(=O)c3cc(C(=O)N(C)C4CCCCC4)sc3c2c1	none (no result: Cl transport mod)
CNCc1ccccc1Sc1cccc2ccccc12	KCNQ1 pot 8
CCOC(=O)c1c(-c2ccccc2)csc1NC(=S)NC	Cl transport mod 36, hERG protect 8.9, KCNQ1 pot 38
O=C1CC(SC2=NCCS2)C(=O)N1c1cccc(Cl)c1Cl (stereo not drawn)	none
C=C1[C@@H](C)C2[C@H](Cc3ccccc3)NC(=O)[C@]23OC(=O)CC[C@H](O)CCC[C@H](C)C/C=C/[C@H]3[C@@H]1O (stereo partly drawn)	KCNQ1 pot 60 (no result: Mot1-301 SUMO)
Cc1cc(-c2n[nH]c(=S)n2/N=C/c2cccc(O)c2)n[nH]1	none
CC(=O)c1cc(CN2CCC(n3nccc3NC(=O)c3ccccc3)CC2)cs1	none (no result: Cl transport mod)
C[C@H](C(=O)CC(=O)OC(C)(C)C)[C@H](O)c1ccccc1	none (no result: Cl transport mod)
Cc1cccc(CC(Cc2nc3ccccc3[nH]2)c2nc3ccccc3[nH]2)c1 (stereo not drawn)	none (no result: Cl transport mod, Mot1-301 SUMO)
COc1ccc(C(=O)NCc2ccc(-c3nc4ccccc4s3)cc2)cc1	none (no result: Cl transport mod)
O=c1c2cc(Br)ccc2nc(-c2ccccc2)n1O	hERG protect 16.9, KCNQ1 pot 11 (no result: Cl transport mod)
COC(C(=O)N/N=C(\C)c1ccc(C)cc1)c1ccccc1 (stereo not drawn)	none (no result: Cl transport mod)
CC1CC(C)CN(C(=O)c2cccc(S(=O)(=O)Nc3cc(C(F)(F)F)ccc3Cl)c2)C1 (stereo not drawn)	KCNQ1 inh 7
O=C(Nc1ccccc1)c1cccc(S(=O)(=O)NCc2ccco2)c1	hERG protect 7.3
COc1cc(OC)c(OC)cc1CNC(=O)CCN1C(=O)c2cccc([N+](=O)[O-])c2C1=O	none (no result: Cl transport mod)
CCC(C)c1ccc(S(=O)(=O)N2CCN(c3ccccn3)CC2)cc1 (stereo not drawn)	none (no result: Cl transport mod)
O=C(COC(=O)c1ccc(O)cc1O)Nc1ccc(Cl)cn1	AI-2 QS mod -83 (no result: Cl transport mod)
COc1ccc(CCNC(=O)C2CCC(C(C)(C)C)CC2)cc1OC (stereo not drawn)	none (no result: Cl transport mod)
O=C(NCc1ccccc1)C1C2C=CC3(CN(Cc4cccnc4)C(=O)C13)O2 (stereo not drawn)	none
COc1cc2ncnc(NCc3cccs3)c2cc1OC	hERG protect 5.0
Cc1ccc(OCc2cc(C(=O)N(C)Cc3cnc4ccccn34)no2)cc1C	none (no result: Cl transport mod)
CCn1c(-c2cc(-c3ccc(OC(C)C)cc3)nc3ccccc23)n[nH]c1=S	KCNQ1 inh 6
COc1ccc(C(=O)/C(C#N)=N/Nc2cccc([N+](=O)[O-])c2)cc1	Cl transport mod -5 (no result: Mot1-301 SUMO)
Cn1nnnc1SCC(=O)NC1CCCc2ccccc21 (stereo not drawn)	hERG protect 6.3
Cc1ccc(NC(=O)CN2CCOCC2)cc1C	none (no result: Cl transport mod)
CC1CN(S(=O)(=O)c2ccc(C(=O)Nc3nnc(-c4ccccn4)o3)cc2)CC(C)O1 (stereo not drawn)	none
O=C(NNC(=O)c1cc(-c2ccccc2)nc2ccccc12)Nc1cccc(Cl)c1	KCNQ1 inh 13
O=C(O)C(CCCCNS(=O)(=O)c1ccc(F)cc1)NS(=O)(=O)c1ccc(F)cc1 (stereo not drawn)	none (no result: Cl transport mod)
COc1cc(/C=C(\C#N)c2nc3ccccc3[nH]2)ccc1OC(=O)c1ccco1	none
O=C(COc1ccccc1Cl)NC(=S)N1CCc2ccccc21	Cl transport mod 37
CC(C)C(=O)Nc1ccc(N2CCCC2)c(Cl)c1	Mot1-301 SUMO 497
COC(=O)C1=C(C)NC2=C(C(=O)CCC2)C1c1ccc(-c2ccsc2C(=O)OC)o1 (stereo not drawn)	hERG protect 14
CCCCOc1ccc2c(C)cc(=O)oc2c1OCCCC	KCNQ1 inh 7
COC(=O)NNC(=O)COc1ccccc1C	none
COc1ccc(NC(=O)CC2CCCCC2)cc1OC	hERG protect 5.7
